ChEMBL document CHEMBL2429803, “Animal toxicity of hairpin pyrrole-imidazole polyamides varies with the turn unit” (J Med Chem, 2013)

Columns and labels:
Mus musculus [1] = test: Acute toxicity in C57BL/6J mouse at 10 mg/kg, sc after 9 days; format: organism-based; set-up: dose 10 mg/kg, route subcutaneous; conditions: in vivo, 216 h
Procedure, shortened: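 Single sc injection in male 8-week-old C57BL/6J mice (1, 3 or 10 mg/kg in 25% DMSO/saline; n = 4 per group), followed for 9 days with daily weighing, then sacrifice. Toxicity was assessed by blinded histopathology of two mice per group and by blinded serum ALT, AST, total bilirubin, BUN and creatinine from retroorbital blood of all mice.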

Mus musculus [2] = test: Toxicity in C57BL/6J mouse assessed as weight loss at 10 mg/kg, sc; format: organism-based; set-up: dose 10 mg/kg, route subcutaneous; conditions: in vivo
Procedure, shortened: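 Single sc injection in 25% DMSO/saline to 8-week-old male C57BL/6J mice acclimated 3 days; groups of four receiving 1, 3 or 10 mg/kg. Weight monitored daily for 9 days, then sacrifice; euthanasia on visible duress or weight loss beyond 15% of original body weight.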

Mus musculus [3] = test: Acute toxicity in C57BL/6J mouse assessed as lesions in heart at 1 to 10 mg/kg, sc after 9 days; format: organism-based; set-up: dose 1-10 mg/kg, route subcutaneous; conditions: in vivo, 216 h
Procedure, shortened: (§1)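 Male C57BL/6J mice, 8 weeks old, received a single sc dose (1, 3 or 10 mg/kg in 25% DMSO/saline, n = 4 per group) and were sacrificed after 9 days. Two representative animals per group were fixed in 10% formalin. Cecum, duodenum, heart, ileum, kidney, liver, lung, pancreas, spleen and stomach were examined blind by a veterinary pathologist and lesions graded mild, moderate or severe.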

Mus musculus [4] = test: Acute toxicity in C57BL/6J mouse assessed as milder tubular regeneration at 10 mg/kg, sc after 9 days; format: organism-based; set-up: dose 10 mg/kg, route subcutaneous; conditions: in vivo, 216 h; procedure, shortened: as §1
Mus musculus [5] = test: Toxicity in C57BL/6J mouse assessed as mild multifocal hepatocellular necrosis and apoptosis in liver at 1 mg/kg, sc administered every 3 days for a cycle of 3 injections measured 2 days post last injection; format: organism-based; set-up: dose 1 mg/kg, route subcutaneous; conditions: in vivo, 48 h
Procedure, shortened: (§2)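 Male C57BL/6J mice, 8 weeks old, given 1 mg/kg sc every 3 days for three injections and sacrificed 2 days after the last one. Two mice per group fixed in 10% formalin. A veterinary pathologist, blinded, examined cecum, duodenum, heart, ileum, kidney, liver, lung, pancreas, spleen and stomach. Lesions graded mild, moderate or severe.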

Mus musculus [6] = test: Toxicity in C57BL/6J mouse assessed as mild tubular attenuation in kidney at 1 mg/kg, sc administered every 3 days for a cycle of 3 injections measured 2 days post last injection; format: organism-based; set-up: dose 1 mg/kg, route subcutaneous; conditions: in vivo, 48 h; procedure, shortened: as §2
Mus musculus [7] = test: Acute toxicity in C57BL/6J mouse assessed as lesions in lungs at 1 to 10 mg/kg, sc after 9 days; format: organism-based; set-up: dose 1-10 mg/kg, route subcutaneous; conditions: in vivo, 216 h; procedure, shortened: as §1
Mus musculus [8] = test: Toxicity in C57BL/6J mouse assessed as weight loss at 1 mg/kg, sc administered every 3 days for a cycle of 3 injections; format: organism-based; set-up: dose 1 mg/kg, route subcutaneous; conditions: in vivo, 72 h
Procedure, shortened: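 8-week-old male C57BL/6J mice, acclimated 3 days, groups of three, dosed sc in 25% DMSO/saline vehicle once every 3 days, sacrificed 2 days after the last injection. Body weight recorded on injection days and at end point; humane end point set at visible duress or >15% loss of original body weight.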

Mus musculus [9] = test: Acute toxicity in C57BL/6J mouse assessed as hepatocellular necrosis and apoptosis at 3 mg/kg, sc after 9 days; format: organism-based; set-up: dose 3 mg/kg, route subcutaneous; conditions: in vivo, 216 h; procedure, shortened: as §1
Mus musculus [10] = test: Acute toxicity in C57BL/6J mouse assessed as lesions in GI tract at 1 to 10 mg/kg, sc after 9 days; format: organism-based, Gastrointestinal tract; set-up: dose 1-10 mg/kg, route subcutaneous; conditions: in vivo, 216 h; procedure, shortened: as §1
Mus musculus [11] = test: Acute toxicity in C57BL/6J mouse assessed as karyomegaly at 10 mg/kg, sc after 9 days; format: organism-based; set-up: dose 10 mg/kg, route subcutaneous; conditions: in vivo, 216 h; procedure, shortened: as §1
Mus musculus [12] = test: Acute toxicity in C57BL/6J mouse assessed as lesions in stomach at 1 to 10 mg/kg, sc after 9 days; format: organism-based; set-up: dose 1-10 mg/kg, route subcutaneous; conditions: in vivo, 216 h; procedure, shortened: as §1
Mus musculus [13] = test: Acute toxicity in C57BL/6J mouse assessed as weight loss at 10 mg/kg, sc after 9 days; format: organism-based; set-up: dose 10 mg/kg, route subcutaneous; conditions: in vivo, 216 h
Procedure, shortened: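 Male C57BL/6J mice, 8 weeks old, were acclimated 3 days and then given a single sc injection of 1, 3 or 10 mg/kg in 25% DMSO/saline vehicle (up to 200 μL), n = 4 per group. Weight, behaviour and appearance were monitored daily for 9 days before sacrifice. The humane end point was visible duress or weight loss over 15% of the original.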

Mus musculus [14] = test: Toxicity in C57BL/6J mouse assessed as epithelial necrosis and apoptosis in kidney at 1 mg/kg, sc administered every 3 days for a cycle of 3 injections measured 2 days post last injection; format: organism-based; set-up: dose 1 mg/kg, route subcutaneous; conditions: in vivo, 48 h; procedure, shortened: as §2
[15] = Metabolic stability in mouse liver microsomes after 1 hr by LC/MS/MS analysis in presence of NADPH; format: ADME, Microsome; conditions: read-out: Stability
Procedure, shortened: (§3)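 Compound incubated at 37 °C for 60 min with 1 mg/mL human or mouse liver microsomes in 100 mM KH2PO4, 3 mM MgCl2, pH 7.4, with 2 mM NADPH or without it. Stopped with ice-cold methanol, then precipitate removed. Analyzed by LC/MS/MS as % remaining versus time zero. Duplicates.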

[16] = Metabolic stability in mouse liver microsomes after 1 hr by LC/MS/MS analysis; format: ADME, Microsome; conditions: read-out: Stability; procedure, shortened: as §3
[17] = Metabolic stability in human liver microsomes after 1 hr by LC/MS/MS analysis in presence of NADPH; format: ADME, Microsome; conditions: read-out: Stability; procedure, shortened: as §3
Mus musculus [18] = test: Acute toxicity in C57BL/6J mouse assessed as diffuse hepatocellular necrosis and apoptosis at 3 to 10 mg/kg, sc after 9 days; format: organism-based; set-up: dose 3-10 mg/kg, route subcutaneous; conditions: in vivo, 216 h; procedure, shortened: as §1
Mus musculus [19] = test: Toxicity in C57BL/6J mouse assessed as morbidity at 1 mg/kg, sc administered every 3 days for a cycle of 3 injections; format: organism-based; set-up: dose 1 mg/kg, route subcutaneous; conditions: in vivo, 72 h
Procedure, shortened: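 Male C57BL/6J mice, 3 per group, given 1 mg/kg sc every 3 days. Weight recorded on injection days. Watched for signs of duress. Humane end point was visible duress or weight loss over 15% of starting body weight.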

[20] = Metabolic stability in human liver microsomes after 1 hr by LC/MS/MS analysis; format: ADME, Microsome; conditions: read-out: Stability; procedure, shortened: as §3
Mus musculus [21] = test: Acute toxicity in C57BL/6J mouse assessed as lesions in pancreas at 1 to 10 mg/kg, sc after 9 days; format: organism-based; set-up: dose 1-10 mg/kg, route subcutaneous; conditions: in vivo, 216 h; procedure, shortened: as §1
Mus musculus [22] = test: Toxicity in C57BL/6J mouse assessed as karyomegaly in kidney at 1 mg/kg, sc administered every 3 days for a cycle of 3 injections measured 2 days post last injection; format: organism-based; set-up: dose 1 mg/kg, route subcutaneous; conditions: in vivo, 48 h; procedure, shortened: as §2

In the case of `CN(CCCNC(=O)c1cccc(C(=O)O)c1)CCCNC(=O)c1cc(NC(=O)c2cc(NC(=O)c3cc(NC(=O)c4nc(NC(=O)[C@H](N)CCNC(=O)c5cc(NC(=O)c6cc(NC(=O)c7cc(NC(=O)c8nccn8C)cn7C)cn6C)cn5C)cn4C)cn3C)cn2C)cn1C`, the Activity (Mus musculus [1]) is reported as “Non-toxic”, the Activity (Mus musculus [2]) is reported as over 15% and the Activity (Mus musculus [3]) is reported as “Non-toxic”. For the same compound, the Activity (Mus musculus [4]) was “Toxic”, the Activity (Mus musculus [5]) was “Toxic” and the Activity (Mus musculus [6]) was “Toxic”. For the same compound, the Activity (Mus musculus [7]) was “Non-toxic”, the Activity (Mus musculus [8]) was “Non-toxic” and the Activity (Mus musculus [9]) was “Toxic”. For the same compound, the Activity (Mus musculus [10]) was “Non-toxic”, the Activity (Mus musculus [11]) was “Toxic” and the Activity (Mus musculus [12]) was “Non-toxic”. The Activity (Mus musculus [13]) was “Toxic”, the Activity (Mus musculus [14]) was “Toxic” and the remaining at 1 h [15] was over 90%. The remaining at 1 h [16] was over 90%, the remaining at 1 h [17] was over 90% and the Activity (Mus musculus [18]) was “Toxic”. For the same compound, the Activity (Mus musculus [19]) was “Non-toxic”, the remaining at 1 h [20] was over 90% and the Activity (Mus musculus [21]) was “Non-toxic”. The Activity (Mus musculus [22]) was “Toxic”.
